What all share (assay type): functional
In experiment [1] the test system is Staphylococcus aureus. Kind of experiment: Effect on growth in Staphylococcus aureus MN8 at 10.00 mM after 24 hrs (reference value: 100%). The method in brief:
(§1)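 Test-tube growth assay: 10 ml growth medium (brain heart infusion with 10% fetal bovine serum, MgCl2, L-glutamine) inoculated to 5 × 10^6 CFU/ml from a 24 h 37°C preculture. Compound diluted in medium, or dissolved in methanol with methanol-matched controls. After 24 h at 37°C with 5% CO2, OD600 and viable counts read. Growth given as % of CFU/ml of untreated controls in the same experiment.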

Experiment [2] has as its system Staphylococcus aureus. Description: Effect on growth in Staphylococcus aureus MN8 at 5.00 mM after 24 hrs (reference value: 100%). Summed up: as §1
Experiment [3] relates to Staphylococcus aureus. Kind of experiment: Effect on growth in Staphylococcus aureus MN8 at 2.50 mM after 24 hrs (reference value: 100%). The method in brief: as §1
The subject of experiment [4] is Staphylococcus aureus. Description: microbe, parasite or virus in culture. As to conditions: 24 h.
Experiment [5] relates to Staphylococcus aureus. Description: microbe, parasite or virus in culture. The following applies: 24 h. The source holds these as a separate data set.
The test system of experiment [6] is Staphylococcus aureus. Kind of experiment: microbe, parasite or virus in culture. The following applies: 24 h. The source holds these as a separate data set.
In experiment [7] the test system is Staphylococcus aureus. Description: Effect on growth in Staphylococcus aureus MN8 at 9.0 mM after 24 hrs (reference value: 100%). The method in brief: as §1
Experiment [8] concerns Staphylococcus aureus. Kind of experiment: microbe, parasite or virus in culture. As to conditions: 24 h. The source holds these as a separate data set.
Experiment [9] relates to Staphylococcus aureus. Description: Effect on growth in Staphylococcus aureus MN8 at 1.00 mM after 24 hrs (reference value: 100%). Summed up: as §1
The subject of experiment [10] is Staphylococcus aureus. Description: Effect on growth in Staphylococcus aureus MN8 at 2.00 mM after 24 hrs (reference value: 100%). Summed up: as §1
Experiment [11] has as its system Staphylococcus aureus. Description: microbe, parasite or virus in culture. As to conditions: 24 h. This is another data set of the same source.
Experiment [12] concerns Staphylococcus aureus. Description: microbe, parasite or virus in culture. As to conditions: 24 h. The source holds these as a separate data set.
The test system of experiment [13] is Staphylococcus aureus. Description: Effect on growth in Staphylococcus aureus MN8 at 10.7 mM after 24 hrs (reference value: 100%). The method in brief:
as §1

Experiment [14] deals with Staphylococcus aureus. Kind of experiment: microbe, parasite or virus in culture. As to conditions: 24 h. This is another data set of the same source.
For experiment [15], the system named is Staphylococcus aureus. Kind of experiment: Effect on growth in Staphylococcus aureus MN8 at 0.50 % after 24 hrs (reference value: 100%). The method in brief: as §1
The test system of experiment [16] is Staphylococcus aureus. Kind of experiment: Effect on growth in Staphylococcus aureus MN8 at 0.10 % after 24 hrs (reference value: 100%). Summed up: as §1
In experiment [17] the test system is Staphylococcus aureus.
For experiment [18], the system named is Staphylococcus aureus. This is another data set of the same source.
The subject of experiment [19] is Staphylococcus aureus. Description: Effect on growth in Staphylococcus aureus MN8 at 0.20 % after 24 hrs (reference value: 100%). Summed up:
as §1

The test system of experiment [20] is Staphylococcus aureus. The source holds these as a separate data set.
In experiment [21] the test system is Staphylococcus aureus. Description: Effect on growth in Staphylococcus aureus MN8 at 0.75 mM after 24 hrs (reference value: 100%). The method in brief:
as §1

Experiment [22] relates to Staphylococcus aureus. Description: Effect on growth in Staphylococcus aureus MN8 at 3.75 mM after 24 hrs (reference value: 100%). The method in brief: as §1
The test system of experiment [23] is Staphylococcus aureus. Description: microbe, parasite or virus in culture. As to conditions: 24 h. The source holds these as a separate data set.
In experiment [24] the test system is Staphylococcus aureus. Kind of experiment: Effect on growth in Staphylococcus aureus MN8 at 120.00 mM after 24 hrs (reference value: 100%). The method in brief: as §1
Experiment [25] deals with Staphylococcus aureus. Kind of experiment: Effect on growth in Staphylococcus aureus MN8 at 80.00 mM after 24 hrs (reference value: 100%). Summed up: as §1
For experiment [26], the system named is Staphylococcus aureus. Description: microbe, parasite or virus in culture. The following applies: 24 h. This is another data set of the same source.
For experiment [27], the system named is Staphylococcus aureus. Kind of experiment: microbe, parasite or virus in culture. As to conditions: 24 h. This is another data set of the same source.
Experiment [28] has as its system Staphylococcus aureus. Kind of experiment: Effect on growth in Staphylococcus aureus MN8 at 9.8 mM after 24 hrs (reference value: 100%). The method in brief: as §1
Experiment [29] relates to Staphylococcus aureus. Kind of experiment: microbe, parasite or virus in culture. As to conditions: 24 h. This is another data set of the same source.

The structures appear in SMILES notation.

In the case of `CCCCCCCCCCCCCCOCCOCCOCCOC(=O)CCCCCCCCCCCCC`, the Activity was determined as 143.3% with Staphylococcus aureus [1], 108% in the experiment with Staphylococcus aureus [2] and 106.6% in the experiment with Staphylococcus aureus [3]. Also, testing at 10000 µM with Staphylococcus aureus [4] gave an inhibition of 22.2%. At 5000 µM the inhibition with Staphylococcus aureus [5] was 47.4%. In the experiment with Staphylococcus aureus [6], this compound gave an inhibition at 2500 µM of 64.9%.
The compound `CCCCCCCCCCCCOCCOCCOCCO` displayed an Activity in the experiment on Staphylococcus aureus [7] of 7.3%. The same compound displayed an inhibition at 9000 µM in the experiment with Staphylococcus aureus [8] of 1%.
In the case of `Oc1ccc(Cc2ccccc2)cc1`, the Activity came out at 70.2% in the experiment with Staphylococcus aureus [9] and 37.1% with Staphylococcus aureus [10]. At 1000 µM the inhibition in the experiment on Staphylococcus aureus [11] was 91%. This compound registered an inhibition at 2000 µM in the experiment on Staphylococcus aureus [12] of 77.2%.
Turning to `CCCCCCCCCCCC(=O)OCC(O)CO` (racemic) [GLYCEROL MONOLAURATE], the Activity in the experiment with Staphylococcus aureus [13] worked out at 36.3%. In the experiment with Staphylococcus aureus [14], this compound displayed an inhibition at 10700 µM of 5.2%.
`CC(=O)Nc1ccc(O)cc1` [ACETAMINOPHEN]: the figures for the Activity with Staphylococcus aureus [15] and with Staphylococcus aureus [16] were 13.2% and 44.2%, respectively. The “inhibition (INH)” value in the experiment with Staphylococcus aureus [17] turned out to be 10.8%; with Staphylococcus aureus [18], 56.3%.
Take `CC(=O)N[C@@H](Cc1ccc(O)cc1)C(=O)O` [ACETYL TYROSINE]: the Activity in the experiment on Staphylococcus aureus [15] was determined as 19.9%; in the experiment on Staphylococcus aureus [16], 47.5%. Moreover, the results for the “inhibition (INH)” value in the experiment with Staphylococcus aureus [17] and in the experiment on Staphylococcus aureus [18] were 47.1% and 71.5%, respectively.
Consider `Nc1ccc(C(=O)O)cc1` [AMINOBENZOIC ACID], for which, in the experiment on Staphylococcus aureus [19], the Activity stood at 11.8%. In addition, in the experiment with Staphylococcus aureus [20], the “inhibition (INH)” value came out at 8.6%.
In the case of `OCc1ccccc1` [BENZYL ALCOHOL], the Activity with Staphylococcus aureus [15] is reported as 8.9%; in the experiment with Staphylococcus aureus [16], 49.7%. The results for the “inhibition (INH)” value in the experiment on Staphylococcus aureus [17] and in the experiment with Staphylococcus aureus [18] were 13.8% and 43.5%, respectively.
On to `CC(=O)/C=C/C1=C(C)CCCC1(C)C` [BETA-IONONE], for which the Activity in the experiment with Staphylococcus aureus [21] was determined as 27.1%; with Staphylococcus aureus [22], 1%. The compound also gave an inhibition at 750 µM in the experiment on Staphylococcus aureus [23] of 10%.
Turning to `C/C=C/C/C=C/CCC(=O)[C@H]1O[C@H]1C(N)=O` [CERULENIN], the Activity worked out at 50% in the experiment with Staphylococcus aureus [24] and 235.1% in the experiment on Staphylococcus aureus [25]. Besides, the inhibition at 120000 µM in the experiment on Staphylococcus aureus [26] was 10.7%. Moreover, at 80000 µM the inhibition with Staphylococcus aureus [27] was 8.4%.
In the experiment with Staphylococcus aureus [13], `CCCCCCCCCCCC(=O)NCCOC(=O)C(CC(=O)[O-])S(=O)(=O)[O-].[Na+].[Na+]` (stereo not drawn) [DISODIUM LAURAMIDO MEA] had an Activity of 29.4%. In addition, in the experiment with Staphylococcus aureus [14], 10700 µM produced 0.4% inhibition.
Turning to `CCCCCCCCCCCCOCCOCCOCCOC(=O)CC(C(=O)[O-])S(=O)(=O)[O-].[Na+].[Na+]` (stereo not drawn) [DISODIUM LAURETH SULFOSUCCCINATE], in the experiment on Staphylococcus aureus [28], the Activity came to 10.3%. Moreover, in the experiment on Staphylococcus aureus [29], the inhibition at 9800 µM turned out to be 0.6%.
`CCCCCCCCCCCC1=NCC[N+]1(CCOCC(=O)[O-])CC(=O)[O-].[Na+].[Na+].[OH-]` (stereo not drawn) [DISODIUM LAUROAMPHODIACETATE] displayed an Activity in the experiment on Staphylococcus aureus [13] of 11.3%. This compound also returned an inhibition at 10700 µM with Staphylococcus aureus [14] of 1%.
As for `O=C(O)c1cc(O)c(O)c(O)c1` [GALLIC ACID], the Activity in the experiment on Staphylococcus aureus [15] was 2.6%; in the experiment on Staphylococcus aureus [16], 45%. Besides, the “inhibition (INH)” value in the experiment on Staphylococcus aureus [17] was found to be 8.7%; in the experiment with Staphylococcus aureus [18] it was 41.4%.
`CC(C)=CCC/C(C)=C/CO` [GERANIOL]: the Activity in the experiment with Staphylococcus aureus [21] was 19.3%; in the experiment on Staphylococcus aureus [22], 3.9%. For the same compound, in the experiment with Staphylococcus aureus [23], the inhibition at 750 µM was 0.7%.

Usually inhibition stands for the percentage by which the read-out fell short of the control. Lower therefore signals a response near the control.

(Values after ChEMBL document CHEMBL1649163, “Surfactants, aromatic and isoprenoid compounds, and fatty acid biosynthesis inhibitors suppress Staphylococcus aureus production of toxic shock syndrome toxin 1” (2009).)
